Screens as filed in PubChem BioAssay.
TAAR1 antagonist: human TAAR1 antagonists, primary screen, Fluo-8 calcium fluorescence, CHO RD-HGA16 cells; Trace amine-associated receptor 1 (Homo sapiens), Q96RJ0; antagonist; inhibition, % at 3 µM; 360,000 compounds, 1.5% hits;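 active = inhibition above a per-plate cutoff, the mean inhibition of test compounds on that plate plus 3 SD, cut at about 49% in these data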;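 note: 0% = DMSO plus EC80 beta-PEA response and 100% = DMSO alone without agonist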
Target sequence (Q96RJ0 whole entry, looked up): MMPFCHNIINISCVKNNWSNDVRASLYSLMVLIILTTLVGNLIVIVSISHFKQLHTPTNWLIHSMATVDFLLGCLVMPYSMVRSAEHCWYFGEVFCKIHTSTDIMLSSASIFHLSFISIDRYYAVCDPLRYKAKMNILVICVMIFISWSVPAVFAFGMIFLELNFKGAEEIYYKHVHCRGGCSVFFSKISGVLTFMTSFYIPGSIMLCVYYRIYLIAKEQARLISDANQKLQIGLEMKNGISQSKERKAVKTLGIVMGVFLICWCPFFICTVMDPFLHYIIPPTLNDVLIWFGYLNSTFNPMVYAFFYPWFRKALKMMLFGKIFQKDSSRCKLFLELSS
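Test system – hTAAR1-expressing CHO RD-HGA16 cells, Gα16-coupled · Reagent – β-PEA at EC80 concentration, post-compound challenge · Compound dosing – 3 µM, single point · Timing – 140 s kinetic read after compound, 140 s after agonist · Detection – Fluo-8 intracellular calcium dye fluorescence, real-time kinetic reads · Control set – DMSO and EC80 PEA controls · Repeats – n of 1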
CHO parental Ca: ATP-evoked calcium signal inhibitors, parental CHO, primary screen, counter-screen for OX1R antagonist project, cell-based, fluorescence, Fluo-8 calcium dye | parental CHO-K1, ATP-induced calcium, Fluo-8 fluorescence | inhibition, % at 5.6 µM | 330,000 compounds, 0.63% hits | AID 463079, 2010;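 active = inhibition above that plate's mean sample inhibition plus 3 SD, cut at about 26% in these data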;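 note: 0% = ATP-challenged DMSO wells and 100% = DMSO wells without ATP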
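material = parental CHO cells | also added = ATP as calcium-mobilizing challenge | dosing = single point at 5.6 µM | detection = intracellular calcium via Fluo-8 no-wash fluorescent dye | read-out = % inhibition | benchmarks = low control ATP plus DMSO, high control DMSO only | repeats = one well per compound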
TAAR1 agonist: human TAAR1 agonists, primary screen, Fluo-8 calcium fluorescence, CHO RD-HGA16 cells; vehicle wells 0%, saturating PEA agonist 100%; activation, % at 3 µM; 360,000 compounds, 0.99% hits;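 active = activation above the mean activation of all test compounds in the run plus 3 SD, cut at about 38% in these data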
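Signal – calcium-sensitive Fluo-8 signal, excitation 470-495, emission 515-575 nm · System – RD-HGA16 (CHO) cells co-expressing Gα16 and hTAAR1 · Incubation – 17-24 h seeding, 75 min 37 °C dye, 30 min RT · Compound dosing – 3 µM single concentration · Repeats – no replicates (n 1)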
OX1R antag-1: OX1R (HCRTR1) antagonists, primary screen, fluorescence, CHO/OX1R cells, Fluo-8 calcium, orexin A | inhibition, % at 5 µM | AID 434989, 2010 | Fluo-8 calcium fluorescence | 330,000 compounds, 0.43% hits;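 active = inhibition above its plate's threshold, mean inhibition of all tested compounds on the plate plus 3 SD, cut at about 37% in these data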;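 note: 0% = orexin A challenge wells and 100% = SB-334867-A antagonist wells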
GPR7 antag: GPR7 receptor antagonists, primary screen, cell-based, fluorescence, single concentration; Neuropeptides B/W receptor type 1 (Homo sapiens), P48145; GPR7-expressing cells, fluorescence antagonist assay; inhibition, % at 4.4 µM; 290,000 compounds, 1.1% hits; in the data active = inhibition above about 16%, passing the limit was not always enough;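 note: cells stimulated with the agonist NPW; 0% = agonist with vehicle and 100% = vehicle without agonist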
Target sequence (P48145 whole entry, looked up): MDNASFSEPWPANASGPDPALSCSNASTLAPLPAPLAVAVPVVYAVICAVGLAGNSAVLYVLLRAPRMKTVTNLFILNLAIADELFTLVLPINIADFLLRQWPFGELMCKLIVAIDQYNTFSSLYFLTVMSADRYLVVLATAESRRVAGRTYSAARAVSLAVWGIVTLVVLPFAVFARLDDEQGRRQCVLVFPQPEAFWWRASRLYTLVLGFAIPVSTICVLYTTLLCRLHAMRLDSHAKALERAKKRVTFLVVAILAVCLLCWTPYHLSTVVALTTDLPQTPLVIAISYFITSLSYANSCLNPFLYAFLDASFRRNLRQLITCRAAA
OX1R antag-2: antagonists of human orexin 1 receptor (OX1R) | OX1R-expressing cells, FRET antagonist read-out | inhibition, % at 6.6 µM | 330,000 compounds, 1.8% hits | AID 485270, 2010; in the data active = inhibition mostly above about 38%, no sharp cut-off; inactive = mostly below about 40%;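 note: 0% = agonist challenge alone and 100% = reference antagonist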
nonsel antag count: nonselective antagonists in TAAR1 counter-screen cells, counter-screen for hTAAR1 antagonist project, cell-based, fluorescence, calcium | inhibition, % at 3 µM | 2,400 compounds, 77% hits | shares compounds with TAAR1 antagonist | counterscreen cell line, antagonist mode | AID 651780, 2012; in the data active = inhibition above about 22%;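 note: CHO-Ga16 host cells stimulated with ATP at an EC80 level; 0% = agonist EC80 plus vehicle and 100% = vehicle without agonist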
TAAR1 ant conf: human TAAR1 antagonists, retest of hits, confirmation, cell-based, fluorescence. shares compounds with TAAR1 antagonist. TAAR1-expressing cells, fluorescence antagonist read-out. inhibition, % at 3 µM. 2,400 compounds, 40% hits. AID 651785, 2012; in the data active = inhibition above about 49%;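 note: CHO-Ga16 host cells challenged with agonist PEA near its EC80; 0% = agonist at EC80 plus vehicle and 100% = vehicle with no agonist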
Ga16 nonsel ag: calcium activation in Ga16-expressing cells, counter-screen for TAAR1 antagonist project, cell-based, fluorescence; shares compounds with TAAR1 antagonist; agonist counterscreen; activation, % at 3 µM; 2,400 compounds, 18% hits; AID 651953, 2012; in the data active = activation above about 12%;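 note: 0% = vehicle wells and 100% = saturating stimulus response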
TAAR1 ag counter: TAAR1 activation by candidate antagonists – cell-based, fluorescence, counter-screen for TAAR1 antagonist project; hTAAR1 cell line, agonist mode; activation, % at 3 µM; 2,400 compounds, 2% hits; shares compounds with TAAR1 antagonist; in the data active = activation above about 37%;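 note: CHO cells stably expressing TAAR1 with calcium dye readout; 0% = DMSO vehicle and 100% = full agonist response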
Starred values were filed as active, the others as inactive. Hits are enriched below; roughly 4.6% of the tested compounds scored in any of these assays.

COc1ccc(C(CC(=O)c2ccc3c(c2)OCO3)C(=O)O)cc1OC (stereo not drawn) was read as TAAR1 antagonist -8 and TAAR1 agonist 2.
For COCCNC(=O)C1(C)CCCN(C(=O)c2cccnc2SC)C1 (stereo not drawn) the results were TAAR1 antagonist -20 and TAAR1 agonist 8.
Screening COc1cc(-c2cc(C(=O)Nc3nc4ccccc4s3)c3ccccc3n2)cc(OC)c1OC returned TAAR1 antagonist 58*, CHO parental Ca -11, TAAR1 agonist 8, OX1R antag-1 -23, GPR7 antag -6, OX1R antag-2 5, nonsel antag count 37*, TAAR1 ant conf 39, Ga16 nonsel ag 6 and TAAR1 ag counter 7.
For CN(C(=O)CN1CCN(c2cc(-c3cccc4oc5ccccc5c34)ncn2)CC1)c1ccccc1 the results were TAAR1 antagonist 14 and TAAR1 agonist 3.
`CC(C)(O)C#Cc1ccc(C(=O)N2CCC(C(N)=O)(N3CCCCC3)CC2)o1` gave TAAR1 antagonist -12, TAAR1 agonist 0 and GPR7 antag 3.
For CCc1ccc(NC(=O)C2=CC(c3ccc(OC)c(OC)c3)=NS(=O)(=O)N2C)cc1 the results were TAAR1 antagonist 68*, CHO parental Ca 4, TAAR1 agonist 6, OX1R antag-1 -1, GPR7 antag 8, OX1R antag-2 16, nonsel antag count 33*, TAAR1 ant conf 37, Ga16 nonsel ag 7 and TAAR1 ag counter 7.
CC(C)COc1ccc(C(=O)N/N=C/c2ccoc2)cc1 was read as TAAR1 antagonist 62*, CHO parental Ca 2, TAAR1 agonist -1, OX1R antag-1 -21, GPR7 antag -11, OX1R antag-2 44, nonsel antag count 13, TAAR1 ant conf 37, Ga16 nonsel ag 8 and TAAR1 ag counter 10.
`COc1ccc(/C=C(\C#N)C(=O)c2c(C)[nH]c3ccccc23)cc1OC` gave TAAR1 antagonist 59*, CHO parental Ca -12, TAAR1 agonist 5, OX1R antag-1 -18, GPR7 antag -4, OX1R antag-2 26, nonsel antag count 17, TAAR1 ant conf 32, Ga16 nonsel ag 2 and TAAR1 ag counter 3.
Screening Cc1nc(CN2C(=O)C3(CCC3)ON=C2c2cccc(Cl)c2)cs1 returned TAAR1 antagonist -19 and TAAR1 agonist 1.
For Cc1cc(NC(=O)OC(C)(C)C)c(-n2nnnc2C(C(=O)c2ccccc2)N2CCOCC2)cc1C (stereo not drawn) the results were TAAR1 antagonist -19 and TAAR1 agonist -3.
For CCOC(=O)Cc1csc(NC(=O)c2cc(-c3ccncc3)nc3ccccc23)n1 the results were TAAR1 antagonist 64*, CHO parental Ca -22, TAAR1 agonist 14, OX1R antag-1 -22, OX1R antag-2 3, nonsel antag count 33*, TAAR1 ant conf 50*, Ga16 nonsel ag 9 and TAAR1 ag counter 7.
`O=C(CCNC(=O)c1ccc([N+](=O)[O-])cc1)Nc1ccc(Cl)c(S(=O)(=O)N2CCOCC2)c1` gave TAAR1 antagonist 102*, CHO parental Ca 2, TAAR1 agonist 0, OX1R antag-1 -8, OX1R antag-2 7, nonsel antag count -3, TAAR1 ant conf -12, Ga16 nonsel ag 3 and TAAR1 ag counter 3.
For O=C(Nc1ccc(-c2nc3ccccc3[nH]2)cc1)c1ccccc1NS(=O)(=O)c1ccc(F)cc1 the results were TAAR1 antagonist 78*, CHO parental Ca -7, TAAR1 agonist 9, OX1R antag-1 -15, GPR7 antag -10, OX1R antag-2 53*, nonsel antag count 42*, TAAR1 ant conf 46, Ga16 nonsel ag 6 and TAAR1 ag counter -1.
For CNC(=O)Nc1cccc2cccnc12 the results were TAAR1 antagonist -12, CHO parental Ca -11, TAAR1 agonist 3, OX1R antag-1 -3, GPR7 antag -11 and OX1R antag-2 11.
For O=c1c2cn[nH]c2[nH]c(=S)n1-c1ccccc1 the results were TAAR1 antagonist 6, CHO parental Ca -6, TAAR1 agonist 5, OX1R antag-1 -13, GPR7 antag -10 and OX1R antag-2 -1.
Screening COc1ccccc1CNC(=O)c1cc(C2CC2)nc2c1cnn2C(C)C returned TAAR1 antagonist 20, CHO parental Ca -32, TAAR1 agonist -1, OX1R antag-1 -40 and OX1R antag-2 9.
CCOC(=O)c1c(C)[nH]c(C(=O)COC(=O)c2[nH]c(C)c(C(C)=O)c2C)c1C was read as TAAR1 antagonist 77*, CHO parental Ca -11, TAAR1 agonist 29, OX1R antag-1 -8, GPR7 antag -2, OX1R antag-2 20, nonsel antag count 63*, TAAR1 ant conf 66*, Ga16 nonsel ag 15* and TAAR1 ag counter 14.
Screening CCC(C(=O)Nc1ccc(C)cc1)c1ccccc1 (stereo not drawn) returned TAAR1 antagonist -10, CHO parental Ca -8, TAAR1 agonist 3, OX1R antag-1 -5, GPR7 antag -11 and OX1R antag-2 29.
